Reference: ChEMBL document CHEMBL3085699, “Design, synthesis, and biological evaluation of indole-2-carboxamides: a promising class of antituberculosis agents” (J Med Chem, 2013)
≈ marks a conversion by molar mass, not a printed value. Calls of active or inactive are those of the source. No cut-off for these calls is given here.

How the values were obtained:
[1] = tested on: Mycobacterium tuberculosis; assay: Antimicrobial activity against Mycobacterium tuberculosis H37Rv ATCC 27294 after 5 days by three-fold serial dilution assay; assay type: functional; details: H37Rv ATCC 27294, 120 h
How it was run: (§1)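 H37Rv grown in 7H9 broth with 0.05% Tween 80 and 10% ADS. Compounds in 90% DMSO, three-fold serially diluted in duplicate. Early-log culture diluted to OD600 0.02 was added, then incubated at 37 °C for 5 days. Growth read by absorbance. MIC50 (50% growth inhibition) taken from non-linear curve fits. Isoniazid ran as internal control in every assay.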

[2] = Aqueous solubility of the compound at pH 6.8 after 24 hrs by high-throughput equilibrium solubility assay; assay type: physicochemical; details: buffer
How it was run: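 Miniaturized shake-flask equilibrium method. DMSO stock removed by centrifugal evaporation, aqueous buffer added, shaken 24 h. Plunger pushed through a filter membrane, shaken a further 30 min, and filtrate quantified by HPLC.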

[3] = Intrinsic clearance in mouse liver microsomes by LC/MS/MS analysis; assay type: ADME, Microsome; details: read-out: CLH
How it was run: (§2)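 Compound depletion in liver microsomes of the named species, measured by LC/MS/MS. In vitro half-life gave hepatic extraction ratio and predicted metabolic clearance.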

[4] = tested on: Mycobacterium tuberculosis; assay: Ratio of isoniazid MIC50 to compound MIC50 against Mycobacterium tuberculosis H37Rv ATCC 27294; assay type: functional; how it was run: as §1
[5] = Elimination half life in mouse at 25 mg/kg, po by LC/MS analysis; assay type: ADME, organism-based; parameters: dose 25 mg/kg, route oral; details: in vivo, read-out: beta t1/2 (converted)
How it was run: (§3)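 Mice dosed p.o. at 25 mg/kg (2.5 mg/mL) or i.v. at 5 mg/kg (1 mg/mL). Vehicles varied: propanediol/solutol in pH 4.6 acetate buffer, or microemulsion/Cremophor-based mixes. Blood taken 0.08–24 h (i.v. first point 0.02 h), three mice per time point. Plasma extracted with acetonitrile:methanol:acetic acid and quantified by LC/MS/MS (LLOQ 1–3 ng/mL). Noncompartmental analysis of mean profiles; F from dose-corrected p.o./i.v. AUC.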

[6] = Clearance in mouse at 5 mg/kg, iv by LC/MS analysis; assay type: ADME, organism-based; parameters: dose 5 mg/kg, route intravenous; details: in vivo; how it was run: as §3
[7] = Oral bioavailability in mouse at 25 mg/kg by LC/MS analysis; assay type: ADME, organism-based; details: in vivo; how it was run: as §3
[8] = Cmax in mouse at 25 mg/kg, po by LC/MS analysis; assay type: ADME, organism-based; parameters: dose 25 mg/kg, route oral; details: in vivo; how it was run: as §3
[9] = Elimination half life in mouse at 5 mg/kg, iv by LC/MS analysis; assay type: ADME, organism-based; parameters: dose 5 mg/kg, route intravenous; details: in vivo, read-out: beta t1/2 (converted); how it was run: as §3
[10] = Volume of distribution at steady state in mouse at 5 mg/kg, iv by LC/MS analysis; assay type: ADME, organism-based; parameters: dose 5 mg/kg, route intravenous; details: in vivo, read-out: Vdss; how it was run: as §3
[11] = AUC (0 to 24 hrs) in mouse at 25 mg/kg, po by LC/MS analysis; assay type: ADME, organism-based; parameters: time < 24 hr, dose 25 mg/kg, route oral; details: plasma; how it was run: as §3
[12] = Intrinsic clearance in human liver microsomes by LC/MS/MS analysis; assay type: ADME; details: read-out: CLH; how it was run: as §2
[13] = tested on: Mycobacterium tuberculosis; assay: Antitubercular activity against Mycobacterium tuberculosis H37Rv infected in Balb/c mouse model assessed as log CFU reduction at 25 mg/kg, po qd administered for 28 days relative to untreated control; assay type: functional
How it was run: (§4)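 Balb/c mice infected intranasally on day 0 with 10^3 H37Rv bacilli. Oral dosing, once daily, 7 days a week for 28 days, began 7 days post-infection at 25 or 75 mg/kg; ethambutol 100 mg/kg served as positive control. Lungs removed aseptically and homogenized. CFU counted by serial dilution plating on 7H11 agar; log lung CFU compared with untreated controls.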

[14] = tested on: Mycobacterium tuberculosis; assay: Antitubercular activity against Mycobacterium tuberculosis H37Rv infected in Balb/c mouse model assessed as log CFU reduction at 75 mg/kg, po qd administered for 28 days relative to untreated control; assay type: functional; how it was run: as §4
[15] = Intrinsic clearance in rat liver microsomes by LC/MS/MS analysis; assay type: ADME; details: read-out: CLH; how it was run: as §2
THP-1 = assay: Cytotoxicity against human THP1 cells; assay type: cell-based
[16] = Elimination half life in mouse at 5 mg/kg, iv and 75 mg/kg, po by LC/MS analysis; assay type: ADME, organism-based; details: in vivo, read-out: beta t1/2 (converted)
[17] = AUC (0 to 24 hrs) in mouse at 5 mg/kg, iv and 75 mg/kg, po by LC/MS analysis; assay type: ADME, organism-based; details: plasma
[18] = tested on: Mycobacterium tuberculosis; assay: Antitubercular activity against Mycobacterium tuberculosis H37Rv infected in Balb/c mouse model assessed as log CFU reduction at 100 mg/kg, po qd administered for 28 days relative to untreated control; assay type: functional, organism-based; parameters: dose 100 mg/kg; how it was run: as §4

SMILES	MIC50 [1] [µM]	solubility thermodynamic at 24 h [2] [µM]	microsomal CLint [3] [µL/min/mg]	further results
NNC(=O)c1ccncc1 [ISONIAZID]	0.33 (≈ 0.0453 µg/mL)	–	–	–
C[C@H]1CCCC[C@H]1NC(=O)c1cc2c(Cl)cc(Cl)cc2[nH]1	0.053 (≈ 0.0172 µg/mL)	< 4	89	–
C[C@H]1CC[C@@H](NC(=O)c2cc3c(Cl)cc(Cl)cc3[nH]2)CC1	0.18 (≈ 0.0585 µg/mL)	< 4	47	–
CC1CCC(NC(=O)c2cc3ccc(Cl)cc3[nH]2)CC1 (stereo not given)	0.23 (≈ 0.0669 µg/mL)	–	433	–
Cc1cc(C)c2cc(C(=O)NCCC(C)C)[nH]c2c1	3.26 (≈ 0.842 µg/mL)	–	–	–
Cc1cc(C)c2cc(C(=O)N[C@@H]3CCCC[C@@H]3C)n(C)c2c1	> 20	–	–	–
COCCNC(=O)c1cc2c(C)cc(C)cc2[nH]1	> 20	620 (≈ 153 µg/mL)	–	–
Cc1cc(C)c2cc(C(=O)N[C@@H]3CCCC[C@@H]3C)[nH]c2c1	0.079 (≈ 0.0225 µg/mL)	< 4	433	Ratio [4]: 4
CC1CCC(NC(=O)c2cc3c(F)cc(F)cc3[nH]2)CC1 (stereo not given)	0.3 (≈ 0.0877 µg/mL)	< 4	866	–
Cc1cc(C)c2cc(C(=O)NC3CCCCCC3)[nH]c2c1	0.1 (≈ 0.0284 µg/mL)	< 4	–	–
Cc1cc(C)c2cc(C(=O)Nc3ccccc3)[nH]c2c1	16 (≈ 4.23 µg/mL)	< 4	–	–
Cc1cc(C)c2cc(C(=O)NCC(C)C)[nH]c2c1	11.8 (≈ 2.9 µg/mL)	–	–	–
Cc1nc(C)c2cc(C(=O)N[C@@H]3CCCC[C@@H]3C)[nH]c2n1	> 20	143 (≈ 41 µg/mL)	–	–
CC1CCC(NC(=O)c2cc3ccc(Cl)c(Cl)c3[nH]2)CC1 (stereo not given)	0.97 (≈ 0.315 µg/mL)	–	308	–
CC1CCC(NC(=O)c2cc3c(Cl)cc(Cl)cc3[nH]2)CC1 (stereo not given)	0.15 (≈ 0.0488 µg/mL)	< 4	37	half-life [5]: 4.2 h; clearance [6]: 20.1 mL/min/kg; bioavailability [7]: 48%; Cmax [8]: 7.23 µM; half-life [9]: 6.89 h; Vd [10]: 2.2 L/kg; AUC(0-t) at 24 h [11]: 30.4 µM·h
CC1CCC(NC(=O)c2cc3cc(Cl)ccc3[nH]2)CC1 (stereo not given)	1.29 (≈ 0.375 µg/mL)	–	122	–
Cc1cc(C)c2cc(C(=O)N(C)C3CCCCC3)[nH]c2c1	> 20	–	–	–
CCC(CC)NC(=O)c1cc2c(C)cc(C)cc2[nH]1	4.33 (≈ 1.12 µg/mL)	< 4	–	–
Cc1cc(C)c2cc(C(=O)NC(C)C)[nH]c2c1	> 20	20 (≈ 4.61 µg/mL)	–	–
CCC(C)NC(=O)c1cc2c(C)cc(C)cc2[nH]1 (stereo not given)	9.33 (≈ 2.28 µg/mL)	22 (≈ 5.38 µg/mL)	–	–
CC1CCC(NC(=O)c2cc3cccc(Cl)c3[nH]2)CC1 (stereo not given)	1.49 (≈ 0.433 µg/mL)	–	1040	–

SMILES	MIC50 [1] [µM]	solubility thermodynamic at 24 h [2] [µM]	microsomal CLint [3] [µL/min/mg]	further results
Cc1cc(C)c2cc(C(=O)NC3CCCCC3)[nH]c2c1	0.82 (≈ 0.222 µg/mL)	< 4	–	–
Cc1cc(C)c2nc(C(=O)N[C@@H]3CCCC[C@@H]3C)[nH]c2c1	> 20	–	–	–
CC1(C)CCC(NC(=O)c2cc3c(F)cc(F)cc3[nH]2)CC1	0.023 (≈ 0.00705 µg/mL)	< 4	132	half-life [5]: 5.18 h; microsomal CLint [12]: 3.4 µL/min/mg; FC [13]: 2.4; clearance [6]: 18.7 mL/min/kg; FC [14]: 4.6; bioavailability [7]: 51%; microsomal CLint [15]: 87 µL/min/mg; Cmax [8]: 4.21 µM; half-life [9]: 4.47 h; Vd [10]: 2.24 L/kg; AUC(0-t) at 24 h [11]: 35.5 µM·h
Cc1cc(C)c2cc(C(=O)NC3CCN(C)CC3)[nH]c2c1	> 20	> 10000	–	–
CC1CCC(NC(=O)c2cc3c(Cl)c(Cl)ccc3[nH]2)CC1 (stereo not given)	0.22 (≈ 0.0716 µg/mL)	–	60.8	–
CC1CCC(NC(=O)c2cc3cc(Cl)c(Cl)cc3[nH]2)CC1 (stereo not given)	0.16 (≈ 0.052 µg/mL)	–	73.3	–
CC1CCC(NC(=O)c2cc3c(Cl)cc(F)cc3[nH]2)CC1 (stereo not given)	0.18 (≈ 0.0556 µg/mL)	< 4	77	–
CC1CCC(NC(=O)c2cc3c(Cl)ccc(Cl)c3[nH]2)CC1 (stereo not given)	> 20	–	40.4	–
Cc1cc2[nH]c(C(=O)N[C@@H]3CCCC[C@@H]3C)cc2c(C)n1	> 20	–	–	–
C[C@H]1CC[C@H](NC(=O)c2cc3c(Cl)cc(Cl)cc3[nH]2)CC1	0.14 (≈ 0.0455 µg/mL)	< 4	3.4	microsomal CLint [12]: 10 µL/min/mg; Activity (THP-1): > 20 µM; FC [14]: 0.88; half-life [16]: 5.29 h; microsomal CLint [15]: 30.5 µL/min/mg; AUC(0-t) [17]: 89.1 µM·h
O=C(NC1CCC(F)(F)CC1)c1cc2c(Cl)cc(Cl)cc2[nH]1	0.85 (≈ 0.295 µg/mL)	< 4	23	microsomal CLint [12]: 7.8 µL/min/mg; microsomal CLint [15]: 38.8 µL/min/mg
C[C@H]1CC[C@H](NC(=O)c2cc3c(F)cc(F)cc3[nH]2)CC1	0.16 (≈ 0.0468 µg/mL)	< 4	149	–
CC1CCC(NC(=O)c2cc3c(Cl)cccc3[nH]2)CC1 (stereo not given)	0.19 (≈ 0.0553 µg/mL)	–	462	–
C[C@H]1CCCC[C@H]1NC(=O)c1cc2c(F)cc(F)cc2[nH]1	0.28 (≈ 0.0819 µg/mL)	< 4	660	–
CC1CCC(NC(=O)c2cc3cc(Cl)cc(Cl)c3[nH]2)CC1 (stereo not given)	0.41 (≈ 0.133 µg/mL)	–	187	–
Cc1cc(C)c2c(c1)NC(C(=O)N[C@@H]1CCCC[C@@H]1C)C2 (stereo not given in full)	1.24 (≈ 0.355 µg/mL)	< 4	–	–
CC1CCC(NC(=O)c2cc3c(F)cc(Cl)cc3[nH]2)CC1 (stereo not given)	0.19 (≈ 0.0587 µg/mL)	< 4	28	–
Cc1cc(C)c2cc(C(=O)NC3CCCCC3O)[nH]c2c1 (stereo not given)	8.9 (≈ 2.55 µg/mL)	56 (≈ 16 µg/mL)	–	–
Cc1cc(C)c2cc(C(=O)NC3CCOCC3)[nH]c2c1	> 20	17 (≈ 4.63 µg/mL)	–	–
CC1(C)CCC(NC(=O)c2cc3c(Cl)cc(Cl)cc3[nH]2)CC1	0.015 (≈ 0.00509 µg/mL)	< 4	13	half-life [5]: 5.96 h; microsomal CLint [12]: 59 µL/min/mg; Activity (THP-1): > 20 µM; FC [13]: 2.6; clearance [6]: 18.1 mL/min/kg; FC [14]: 4.79; bioavailability [7]: 53%; half-life [16]: 8.14 h; microsomal CLint [15]: 139 µL/min/mg; Cmax [8]: 3.51 µM; AUC(0-t) [17]: 70.3 µM·h; half-life [9]: 5.25 h; Vd [10]: 4.11 L/kg; AUC(0-t) at 24 h [11]: 33.9 µM·h
CC[C@@H](CO)NCCN[C@@H](CC)CO	–	–	–	Activity [18]: Active
